# ROMK mod: ROMK potassium channel modulators, primary screen, cell-based, thallium flux, MLSMR library; B-score at 10 µM; 2% of 130,000 active; AID 1918, 2009; ATP-sensitive inward rectifier potassium channel 1 (Homo sapiens), P48048; Tet-inducible ROMK, thallium flux fluorescence; actives lie on both sides;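 active = signal ratio slope over the read window, or its plate-corrected B-score, at least 3 SD from the plate mean, either direction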;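 also: B-score of the F/F0 ratio slope over 7 to 12 s after thallium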
# Rad51 HR inh: human RAD51 strand exchange inhibitors, primary screen, biochemical, fluorescence; 0.085% of 200,000 active; DNA repair protein RAD51 homolog 1 (Homo sapiens), Q06609; inhibition, % at 10 µM; AID 1385, 2008; hRad51 DNA strand exchange, fluorescence dequenching;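 active = inhibition above 40% at the single screening dose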;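 also: 0% = DMSO control wells and 100% = blanks with heterologous ssDNA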
#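 material = hRad51 filaments on single-stranded DNA | timing = filaments 15 min 37 °C, then compound 30 min | signal = FRET fluorescence dequenching, excitation 485 nm, emission 520 nm | benchmarks = control wells and blank wells on each plate | evaluation = percent inhibition relative to plate controls and blanks | compound = 10 µM final, single point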
# Cl transport mod: KCC2 cotransporter modulators, thallium flux, primary screen, cell-based, HEK293 KCC2, FluoZin-2 fluorescence, MLSMR; AID 1456, 2008; 2.2% of 190,000 active; B-score of Tl+ flux slope (higher = more flux/activation; lower = inhibition) at 10 µM; Solute carrier family 12 member 5 (Homo sapiens), Q9H2X9; KCC2 cells, thallium flux FluoZin-2 fluorescence;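 active = thallium flux slope and its plate-corrected score both differing from the plate sample mean at a set confidence after two filtering rounds, in either direction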;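 also: slope of fluorescence scaled to starting intensity during 10 to 20 s after thallium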
# PKD1 inh: inhibitors of human PKD1 kinase, biochemical, fluorescence polarization; PKD1 kinase fluorescence polarization assay; inhibition, % (test concentration not listed); 0.056% of 200,000 active; AID 797, 2007; in the data active = inhibition above about 50%
# Target sequence (Q15139 whole entry, looked up): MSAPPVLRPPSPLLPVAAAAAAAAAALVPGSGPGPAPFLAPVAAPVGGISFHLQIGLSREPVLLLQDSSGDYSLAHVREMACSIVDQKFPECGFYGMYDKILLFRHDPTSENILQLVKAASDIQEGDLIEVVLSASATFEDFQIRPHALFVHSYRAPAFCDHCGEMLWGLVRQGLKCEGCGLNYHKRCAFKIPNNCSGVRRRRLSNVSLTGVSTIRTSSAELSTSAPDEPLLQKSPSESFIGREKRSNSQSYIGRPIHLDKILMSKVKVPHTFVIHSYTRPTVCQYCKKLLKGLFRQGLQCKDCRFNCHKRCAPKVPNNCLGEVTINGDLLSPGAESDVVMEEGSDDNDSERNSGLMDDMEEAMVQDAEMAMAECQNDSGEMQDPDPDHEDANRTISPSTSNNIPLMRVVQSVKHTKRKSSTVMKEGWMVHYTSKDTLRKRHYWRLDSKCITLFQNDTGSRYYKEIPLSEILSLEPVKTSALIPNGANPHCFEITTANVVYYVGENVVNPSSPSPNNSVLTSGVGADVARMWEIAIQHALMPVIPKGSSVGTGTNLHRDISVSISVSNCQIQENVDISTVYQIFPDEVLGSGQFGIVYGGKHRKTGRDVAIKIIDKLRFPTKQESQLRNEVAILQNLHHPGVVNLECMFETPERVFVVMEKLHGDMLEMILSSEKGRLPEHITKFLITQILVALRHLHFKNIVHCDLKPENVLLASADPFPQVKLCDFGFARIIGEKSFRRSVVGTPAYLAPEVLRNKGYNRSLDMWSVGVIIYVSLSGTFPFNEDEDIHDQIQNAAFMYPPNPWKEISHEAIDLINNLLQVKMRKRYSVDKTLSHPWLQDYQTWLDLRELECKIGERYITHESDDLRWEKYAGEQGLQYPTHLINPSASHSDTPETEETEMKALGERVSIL
# ROMK retest: ROMK channel modulator hit retest, confirmation, cell-based, thallium flux, duplicate, resupplied hits | normalized thallium flux (F/F0 slope) at 10 µM | shares compounds with ROMK mod | fluorescence ratio; hits give low values | 54% of 3,000 active;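 active = Flux at 10 µM at least 3 SD below or above vehicle control mean in one or both replicates; inconclusive = no clear call, values can overlap the other calls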
# Active calls of the source: *; i = inactive; u = inconclusive; x = no result shown. Compounds with a hit are over-represented: about 3% of the library has one in this group of screens.
SMILES,ROMK mod,Rad51 HR inh,Cl transport mod,PKD1 inh,ROMK retest
CCCCC(=O)Nc1ccc(C(=O)Nc2ccc(OC)cc2[N+](=O)[O-])cc1,x,-60,-0.39,6,0.035*
CC1(C)Cc2cccc(OCC(=O)OCC(=O)Nc3cccc(S(N)(=O)=O)c3)c2O1,x,-31,-0.098,x,x
CCOC(=O)c1sc2nc3c(SCCC(=O)O)cc(C(=O)c4cc(OC)ccc4O)cn3c(=O)c2c1C,0.029,-60,-0.32,-6,x
CCc1ccc(NC(=S)Nc2ccc(S(=O)(=O)Nc3ncccn3)cc2)cc1,0.15,-4,0.5,8,x
COC(=O)C1CSC(C(=O)OC)N1C(=O)CN1CCN(c2ccccc2)CC1 (stereo not given),-0.068,1,-0.068,2,x
CCOC(=O)C1CCCN(c2ncnc3c2oc2ccccc23)C1 (stereo not given),x,-7,x,7,0.054*
O=C(O)C1CC=CCC1C(=O)c1ccccc1 (stereo not given),3.4*,-3,0.76,-5,0.081
COc1cccc(NC(=S)N2CCN(c3ccccn3)CC2)c1,0.27,3,-0.74,-6,x
O=C1/C(=C/c2ccc(N3CCOCC3)o2)SC(=Nc2ccccc2)N1CCc1c[nH]c2ccccc12,x,i,-1.6,-1,0.059*
O=C1c2cccc3c(N4CCCCC4)ccc(c23)C(=O)N1CCO,-5.3*,-101,-1.7,-9,0.035*
CCOC(=O)C1(CCc2ccccc2)CCN(Cc2c(O)cccc2OC)CC1,-2.8*,9,0.039,-2,0.055*
O=C(NS(=O)(=O)Oc1ccc(Cl)cc1)OC[C@@H]1CCCN2CCCC[C@H]12,1.5,x,0.78,6,x
COc1ccccc1N1N=C(C(=O)c2ccccc2)C2C(=O)N(c3ccc(Br)cc3)C(=O)C21 (stereo not given),x,-352,x,x,0.065*
O=C(Nc1sc2c(c1C(=O)c1ccccc1)CCCC2)c1cccnc1,-3.7*,1,-0.47,-3,0.068*
COCCNC(=O)/C(C#N)=C/c1ccc(SC)cc1,-3.9*,5,-0.12,-1,0.049*
CC1CCC(C(C)C)C(OC(=O)Cn2c(-c3ccccc3)[n+](C)c3ccccc32)C1 (stereo not given),-6.3*,6,-0.12,10,0.039*
O=C1CN(C(=O)c2cc3ccccc3oc2=O)C(c2ccccc2)c2cc(F)ccc2N1 (stereo not given),0.73,x,0.26,-8,x
CC(=O)NCCC(=O)N1CCCC(C(=O)c2ccc3c4c(cccc24)CC3)C1 (stereo not given),-0.65,-2,0.27,-4,x
CCC(=O)OCCNc1cc(Sc2nc3ccccc3s2)c2nonc2c1[N+](=O)[O-],-2.4,-7,3.2,-1,x
CCOC(=O)CC1CCCCN1Cc1nc(-c2ccc(F)c(OC)c2)oc1C (stereo not given),-3*,17,-0.19,-4,0.06*
COc1ccc(/C=C/c2nc3sc4c(c3c(=O)o2)CCC4)cc1,x,-50,0.25,-3,x
c1ccc(CC2=NCCN2)cc1,3.1*,5,x,-6,0.079
O=c1c([N+](=O)[O-])cc(C(F)(F)F)cn1Cc1c(Cl)cccc1Cl,x,x,0.043,-17,0.073
CC1Cc2nc(SCC(=O)N3CCN(c4ccccc4)CC3)n(CCc3ccccc3)c(=O)c2S1 (stereo not given),x,7,-0.52,4,0.064*
Clc1cccc(CSc2nnc(-c3cccnc3)n2Cc2ccco2)c1,x,1,x,1,x
COc1ccc(/C=C(\C#N)C(=O)OCC(=O)NC2CC2)cc1,0.052,-4,0.56,-10,x
CC(C)c1ccc(/C=N/NC(=O)CC(=O)NC2CCCCC2)cc1,-9.2*,0,0.26,-9,0.072
O=C(NCCc1cccc(F)c1)/C(=C/c1cccnc1)NC(=O)c1ccccc1,0.5,11,-0.32,-16,x
Cn1c(=O)c([N+](=O)[O-])c(Cl)c2ccccc21,-5.1*,-5,-1.1,2,0.049*
COc1cccc(C(=O)NCC(=O)OCC(=O)Nc2cc(OC)c([N+](=O)[O-])cc2C)c1,x,1,0.16,5,x
